Data reported in paper PMC5413378 (Cancer research, 2017).

Key:
[1] = molecular target: BRD4 (Mus musculus, UniProt Q9ESU6); test: BRD4 protein in mouse liver tissue; format: in vivo; details: single dose 5 mg/kg
[2] = test system: TNBC cell lines; test: CellTiter Glo cell viability assay in a panel of 13 TNBC cell lines; format: cell-based, human; details: for IC50: read-out: IC50 growth inhibition, in 9 of the 13 cell lines, 4 days
[3] = PK analysis in MDA-MB-231 xenograft model; format: in vivo, mice; details: MDA-MB-231 model
[4] = test system: MDA-MB-453 xenograft model; test: MDA-MB-453 xenograft efficacy study; format: in vivo; details: for weight loss or apparent toxicity: MDA-MB-453 model
In short: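 Five million MDA-MB-453 cells were implanted subcutaneously in SCID mice, which were randomised at tumour size 80-200 mm3. Dosing was IV in 10% PEG400: 3% Cremophor: 87% PBS, or oral in 2% TPGS: 98% PEG200. Tumours and body weight were measured every 2-3 days. Volume was (length×width2)/2, and TGI (%) = (Vc-Vt)/(Vc-Vo)×100 using medians. Two-tailed t test versus vehicle; n=7-8.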

[5] = test system: MDA-MB-468 xenograft model; test: MDA-MB-468 xenograft efficacy study; format: in vivo, SCID mice; details: 10 mg/kg, IV, 3 times per week for 2-3 weeks
[6] = test system: BET proteins; test: Pharmacodynamic analysis in WHIM24 tumors; format: in vivo, SCID mice
[7] = test system: MCL1; test: MCL1 expression by qRT-PCR and immunoblotting; format: cell-based, human; details: for expression of BRD2 and MCL1: MDA-MB-468 cells, 12 h immunoblotting, JQ1 2000 nM, dBET1 500 nM
[8] = test system: TNBC cell lines; format: cell-based, human
[9] = test system: caspase-3 and poly(ADP-ribose) polymerase (PARP); test: Caspase-3 and PARP cleavage by immunoblotting; format: cell-based, human; details: as low as
[10] = test system: normal mouse tissues; test: Toxicity in immune-competent Balb/c mice; format: in vivo; details: 5 mg/kg intravenously, daily, 5 days a week for 2 weeks
In short: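 Immune-competent Balb/c mice received test compound intravenously, daily, 5 days a week for 2 weeks. Animals were sacrificed at the end of treatment, and tissues were examined for damage.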

[11] = PK analysis in MDA-MB-468 xenograft model; format: in vivo, mice; details: MDA-MB-468 model
[12] = test system: BRD2, BRD3 and BRD4; test: BET protein depletion by immunoblotting in TNBC cell lines; format: cell-based, human; details: for concentration giving near-complete depletion of BRD2-4 proteins / effect on BET protein levels: TNBC cell lines; for effect on BET protein levels: immunoblotting
[13] = test system: WHIM24 PDX model; test: WHIM24 PDX efficacy study; format: in vivo; details: for antitumor activity: 3 times per week for 3 weeks; for weight loss or apparent toxicity: WHIM24 model
In short: (§1)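 SCID mice bearing MDA-MB-231 xenografts or serially passaged WHIM24 PDX tumours were randomised once tumours reached 80-200 mm3. Test compound was given IV in 10% PEG400: 3% Cremophor: 87% PBS, 3 times per week for 3 weeks. Tumour size and body weight were measured 2-3 times weekly. Volume was (length×width2)/2, and TGI used group medians. Data are mean ± SEM (n=7-8), with two-tailed t test versus vehicle.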

[14] = Pharmacokinetics in WHIM24 tumor-bearing mice; format: in vivo; details: single dose 10 mg/kg, at 1 and 3 h; concentrations diminished rapidly
[15] = test system: MDA-MB-468 cells; test: Proteomic profiling; format: cell-based, human; details: 2 h
[16] = test system: MDA-MB-231 xenograft model; test: MDA-MB-231 xenograft efficacy study; format: in vivo; details: for antitumor activity: IV; for weight loss or overt toxicity: MDA-MB-231 model
In short: as §1

[17] = test system: BET proteins; test: PD analysis in MDA-MB-231 xenograft tumors; format: in vivo, SCID mice; details: single dose 5 mg/kg, 1-3 h post drug exposure
[18] = test system: BET proteins; test: PD analysis in MDA-MB-468 xenograft tumors; format: in vivo, SCID mice; details: single dose 5 mg/kg, 1-3 h post drug exposure
[19] = molecular target: BET proteins; test: Binding to BET proteins
[20] = test system: TNBC cell lines; test: Annexin V-PI apoptosis flow cytometry analysis; format: cell-based, human

Q: With `CCn1nc(C2CC2)cc1Nc1nc(C(=O)NCCCOCCOCCOCCCNc2cccc3c2C(=O)N(C2CCC(=O)NC2=O)C3=O)nc2[nH]c3cc(-c4c(C)noc4C)c(OC)cc3c12` (stereo not drawn) [BETd-246] as the molecule, how does the “BRD4 protein in mouse liver tissue” value [1] read?
A: Its value is “effectively reduce BRD4 protein”.

Q: And the IC90 ([2]; in 7 of the 13 cell lines)?
A: Its IC90 is < 100 nM.

Q: What about the IC50 [2] of the same molecule?
A: Its IC50 is < 10 nM.

Q: And the “drug exposure in plasma and xenograft tumor tissue” value [3]?
A: The value was “very limited drug exposure”.

Q: And the “weight loss or apparent toxicity” value [4]?
A: Its value is “No significant weight loss”.

Q: And the antitumor activity [5]?
A: Its antitumor activity is “no antitumor activity”.

Q: What about the “MCL1 protein levels in tumors” value ([6]; as early as 3 h after treatment) of the same molecule?
A: The value was “markedly reduced”.

Q: What about the “duration of BET protein reduction in tumors” value ([6]; single IV dose 10 mg/kg) of the same molecule?
A: The value was “at least 9 h”.

Q: And the “reduction of the levels of BET proteins in tumors” value ([6]; single IV dose 10 mg/kg, as early as 1 h)?
A: Its value is > 80%.

Q: What about the “lowest concentration giving significant down-regulation of MCL1 mRNA” value ([7]; as low as, MDA-MB-468, 8 h, qRT-PCR) of the same molecule?
A: The value was 10 nM.

Q: What about the “synergy in combination with BM-1197, ABT-263 and A-1155463” value ([8]; in 6 of the 7 cell lines) of the same molecule?
A: The value was “Modest to strong synergy”.

Q: And the “strong synergistic induction of apoptosis in combination with ABT-199” value ([8]; panel of TNBC cell lines)?
A: Its value is “only observed in MDA-MB-468”.

Q: And the “lowest concentration giving profound cleavage of caspase-3 and PARP” value [9]?
A: The value was 10 nM.

Q: What about the “toxicity in normal mouse tissues” value [10] of the same molecule?
A: Its value is “no significant toxicity”.

Q: And the “drug exposure in plasma and xenograft tumor tissue” value [11]?
A: The value was “very limited drug exposure”.

Q: What about the “concentration giving near-complete depletion of BRD2-4 proteins” value ([12]; 1 h treatment) of the same molecule?
A: The value was 30 to 100 nM.

Q: What about the “concentration giving near-complete depletion of BRD2-4 proteins” value ([12]; 3 h treatment) of the same molecule?
A: The value was 10 to 30 nM.

Q: And the antitumor activity ([13]; 5 mg/kg, IV)?
A: The antitumor activity was “effectively inhibited WHIM24 tumor growth”.

Q: What about the antitumor activity ([13]; 10 mg/kg, during treatment) of the same molecule?
A: The antitumor activity was “partial tumor regression”.

Q: And the “weight loss or apparent toxicity” value [13]?
A: Its value is “Neither BETi-211 nor BETd-246 caused significant weight loss”.

Q: What about the “drug exposure in plasma and WHIM24 tumors” value [14] of the same molecule?
A: The value was “reasonable drug exposure”.

Q: What about the “decrease of BRD2, BRD3 and BRD4 protein levels” value ([15]; 100 nM, MDA-MB-468, p<0.05, only proteins decreased out of ~5500 quantified) of the same molecule?
A: Its value is ≥ 2 fold.

Q: What about the antitumor activity ([16]; 10 mg/kg, 3 times per week for 2-3 weeks) of the same molecule?
A: Its antitumor activity is “very limited”.

Q: What about the “weight loss or overt toxicity” value [16] of the same molecule?
A: The value was “Neither BETd-246 nor BETd-260 caused significant weight loss”.

Q: With `CCn1nc(C2CC2)cc1Nc1nc(C(=O)NCCCCCc2cccc3c2CN(C2CCC(=O)NC2=O)C3=O)nc2[nH]c3cc(-c4c(C)noc4C)c(OC)cc3c12` (stereo not drawn) [BETd-260] as the molecule, how does the “times more potent than BETd-246 in growth inhibition” value ([2]; TNBC cells) read?
A: The value was 2-7 times.

Q: What about the “drug exposure in plasma and xenograft tumor tissue” value [3] of the same molecule?
A: Its value is “much higher than that of BETd-246”.

Q: What about the “BET protein levels in xenograft tumors” value [17] of the same molecule?
A: The value was “effectively reduced BET protein levels”.

Q: What about the “BET protein levels in xenograft tumors” value [18] of the same molecule?
A: Its value is “effectively reduced BET protein levels”.

Q: And the “drug exposure in plasma and xenograft tumor tissue” value [11]?
A: Its value is “much higher than that of BETd-246”.

Q: What about the “effect on BET protein levels” value [12] of the same molecule?
A: Its value is “potently depleted BET proteins at low nanomolar concentrations”.

Q: And the antitumor activity ([16]; 5 mg/kg, 3 times per week for 3 weeks, compared with BETd-246 at 10 mg/kg)?
A: The antitumor activity was “much stronger antitumor activity than BETd-246”.

Q: And the “weight loss or overt toxicity” value [16]?
A: The value was “Neither BETd-246 nor BETd-260 caused significant weight loss”.

Q: What does the source list for `CCn1nc(C2CC2)cc1Nc1nc(COC)nc2[nH]c3cc(-c4c(C)noc4C)c(OC)cc3c12` [BETi-211]?
A: growth inhibition ([2]; at 2.5 μM, achieved in 2 of the 13 cell lines): ≥ 90%; IC50 [2]: < 1000 nM; tumor growth inhibition ([4]; 50 mg/kg, daily, 5 days a week for 2 weeks): failed to achieve tumor growth inhibition; weight loss or apparent toxicity [4]: No significant weight loss; Ki [19]: < 1 nM; times more potent than RX-37, JQ-1, OTX-015 or IBET-762 [19]: 10-100 times; synergism with either BM-1197 or ABT-263 [8]: No clear synergism; apoptosis induction ([20]; 1000 nM, 48 h treatment): 3-25%; effect on BET protein levels [12]: did not degrade BET proteins; weight loss or apparent toxicity [13]: Neither BETi-211 nor BETd-246 caused significant weight loss; increase of BRD2 protein level ([15]; 1000 nM, MDA-MB-468): 2 fold

Q: Which “expression of BRD2 and MCL1” value [7] does the source give for `Cc1sc2c(c1C)C(c1ccc(Cl)cc1)=N[C@@H](CC(=O)OC(C)(C)C)c1nnc(C)n1-2` [JQ1] here?
A: The value was “increased expression of BRD2 and MCL1”.

Q: With `O=C1CCC(N2C(=O)c3ccccc3C2=O)C(=O)N1` (stereo not drawn) [Thalidomide, thalidomide, reference compound] as the molecule, how does the “effect on apoptosis induction and cell proliferation” value ([20]; alone) read?
A: The value was “no significant effect”.

Q: And the “effect on BET protein levels” value [12]?
A: The value was “no significant effect”.

Q: Which “expression of BRD2 and MCL1” value [7] does the source give for `Cc1sc2c(c1C)C(c1ccc(Cl)cc1)=N[C@@H](CC(=O)NCCCCNC(=O)COc1cccc3c1C(=O)N(C1CCC(=O)NC1=O)C3=O)c1nnc(C)n1-2` (stereo partly drawn) [dBET1, reference compound] here?
A: The value was “downregulated MCL1 expression”.

Q: And the BET protein depletion ([12]; 500 nM, MDA-MB-468 cells, 12 h)?
A: The BET protein depletion was “effectively depleted BET proteins”.
